Reference: ChEMBL document CHEMBL2069293, “Design, synthesis and evaluation of the inhibitory selectivity of novel trans-resveratrol analogues on human recombinant CYP1A1, CYP1A2 and CYP1B1” (Bioorg Med Chem, 2012)

Experiments:
Type in all cases: ADME
Cytochrome P450 1A2 [1] = target: T1, Cytochrome P450 1A2 (Homo sapiens, UniProt P05177); assay: Inhibition of human recombinant CYP1A2 by spectrophotometry based 7-ethoxyresorufin O-deethylation enzyme assay
T1 sequence (P05177 whole entry): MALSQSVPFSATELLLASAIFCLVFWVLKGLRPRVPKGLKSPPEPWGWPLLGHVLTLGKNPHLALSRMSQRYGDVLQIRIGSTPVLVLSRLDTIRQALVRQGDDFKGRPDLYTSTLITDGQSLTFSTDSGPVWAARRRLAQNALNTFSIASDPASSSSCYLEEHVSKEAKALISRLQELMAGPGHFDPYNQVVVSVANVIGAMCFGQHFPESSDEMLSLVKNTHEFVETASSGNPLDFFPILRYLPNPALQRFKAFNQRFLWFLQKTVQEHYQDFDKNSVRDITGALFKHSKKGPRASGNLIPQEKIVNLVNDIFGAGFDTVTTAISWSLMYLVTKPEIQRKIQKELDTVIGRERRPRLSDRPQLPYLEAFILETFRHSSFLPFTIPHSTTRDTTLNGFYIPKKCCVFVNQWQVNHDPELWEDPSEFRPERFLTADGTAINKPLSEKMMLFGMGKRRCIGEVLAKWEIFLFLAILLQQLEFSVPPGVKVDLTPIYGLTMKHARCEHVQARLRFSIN
Summary of the method: (§1)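 EROD assay: fresh DMSO solutions of test compound over various concentrations with 2 µM 7-ethoxyresorufin, 1.3 mM NADP+, 3.3 mM glucose-6-phosphate, 0.5 U/ml G6PDH, 3.3 mM MgCl2 in 100 mM potassium phosphate pH 7.4. Started with enzyme (1.25 pmol CYP1A1, or 5 pmol CYP1A2 or CYP1B1), 37 °C, 15 min. Resorufin fluorescence (ex 550/em 585) against resorufin standard. IC50 read graphically from % of control activity; three parallel experiments.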

Cytochrome P450 1A1 = target: T2, Cytochrome P450 1A1 (Homo sapiens, UniProt P04798); assay: Inhibition of human recombinant CYP1A1 by spectrophotometry based 7-ethoxyresorufin O-deethylation enzyme assay; summary of the method: as §1
T2 sequence (P04798 whole entry): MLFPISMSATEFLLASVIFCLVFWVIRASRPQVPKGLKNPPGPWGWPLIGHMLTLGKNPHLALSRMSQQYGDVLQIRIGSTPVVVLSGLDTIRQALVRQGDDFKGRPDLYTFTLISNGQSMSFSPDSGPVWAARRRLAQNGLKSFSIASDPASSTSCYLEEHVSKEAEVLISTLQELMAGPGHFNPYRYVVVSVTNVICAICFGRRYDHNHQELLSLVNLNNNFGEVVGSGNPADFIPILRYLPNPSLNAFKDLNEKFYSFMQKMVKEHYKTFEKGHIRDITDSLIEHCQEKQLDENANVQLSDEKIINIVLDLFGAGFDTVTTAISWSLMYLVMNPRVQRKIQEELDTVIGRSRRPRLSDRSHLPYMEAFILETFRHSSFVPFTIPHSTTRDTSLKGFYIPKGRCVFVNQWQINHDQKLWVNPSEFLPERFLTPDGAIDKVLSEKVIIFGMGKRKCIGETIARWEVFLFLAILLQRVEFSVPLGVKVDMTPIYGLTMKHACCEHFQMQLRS

Cytochrome P450 1B1 = target: T3, Cytochrome P450 1B1 (Homo sapiens, UniProt Q16678); assay: Inhibition of human recombinant CYP1B1 by spectrophotometry based 7-ethoxyresorufin O-deethylation enzyme assay; summary of the method: as §1
T3 sequence (Q16678 whole entry): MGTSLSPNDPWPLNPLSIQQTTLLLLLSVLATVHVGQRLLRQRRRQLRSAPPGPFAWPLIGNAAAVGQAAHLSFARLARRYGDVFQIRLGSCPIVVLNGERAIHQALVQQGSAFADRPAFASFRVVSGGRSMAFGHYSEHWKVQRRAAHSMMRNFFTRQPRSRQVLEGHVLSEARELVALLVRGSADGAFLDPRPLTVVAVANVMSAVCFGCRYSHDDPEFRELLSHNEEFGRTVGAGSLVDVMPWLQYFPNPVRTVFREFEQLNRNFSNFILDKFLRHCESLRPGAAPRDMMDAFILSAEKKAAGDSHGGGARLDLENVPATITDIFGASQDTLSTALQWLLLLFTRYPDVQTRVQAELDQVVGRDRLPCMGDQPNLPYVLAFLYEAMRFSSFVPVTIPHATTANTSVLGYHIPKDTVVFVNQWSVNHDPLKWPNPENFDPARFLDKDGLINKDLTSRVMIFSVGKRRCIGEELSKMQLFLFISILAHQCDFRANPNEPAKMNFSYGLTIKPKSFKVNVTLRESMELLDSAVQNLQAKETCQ

CYP1A2 / CYP1A1 = assay: Selectivity ratio, ratio of IC50 for human recombinant CYP1A2 to IC50 for human recombinant CYP1A1; details: recombinant CYP1A2 and recombinant CYP1A1, read-out: Ratio IC50
CYP1A2 / CYP1B1 = assay: Selectivity ratio, ratio of IC50 for human recombinant CYP1A2 to IC50 for human recombinant CYP1B1; details: recombinant CYP1A2 and recombinant CYP1B1, read-out: Ratio IC50
Cytochrome P450 1A2 [2] = target: T1, Cytochrome P450 1A2; assay: Activity of human recombinant CYP1A2 assessed as NADPH oxidation level per pmol of CYP1A2 level at 10 uM by spectrophotometry; details: recombinant enzyme
Summary of the method: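 NADPH oxidation by human recombinant CYP1A2 (5 pmol/ml) in Tris buffer pH 7.4 with stilbene at 1–50 µM. Reaction started with 0.2 mM NADPH, 37 °C, 3 min. Absorbance at 340 nm read every 15 s; NADPH oxidized calculated with extinction coefficient 6.22 mM-1 cm-1.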

| SMILES | IC50 (Cytochrome P450 1A2 [1]) | IC50 (Cytochrome P450 1A1) | IC50 (Cytochrome P450 1B1) | Activity (Cytochrome P450 1A2 [2]) | selectivity ratio (CYP1A2 / CYP1A1) | selectivity ratio (CYP1A2 / CYP1B1) |
| --- | --- | --- | --- | --- | --- | --- |
| COc1ccc(/C=C/c2ccc(SC)cc2)cc1 | 23000 nM | 28000 nM | 5500 nM | < 0.3 µM/min | 0.8 | 4.2 |
| COc1cccc(/C=C/c2ccc(SC)cc2)c1OC | 22000 nM | 1800 nM | 1100 nM | < 0.3 µM/min | 12.2 | 20 |
| COc1ccc(OC)c(/C=C/c2ccc(SC)cc2)c1 | 39500 nM | 3800 nM | 1100 nM | < 0.3 µM/min | 10.4 | 35.9 |
| COc1ccc(/C=C/c2ccc(SC)cc2)c(OC)c1OC | > 50000 nM | 900 nM | 1000 nM | < 0.6 µM/min | > 55.5 | > 50 |
| COc1cc(OC)c(OC)cc1/C=C/c1ccc(SC)cc1 | 15000 nM | 800 nM | 900 nM | 2.91 µM/min | 18.7 | 16.7 |

The next compounds have a lower IC50 (Cytochrome P450 1A2 [1]) than those just listed; values first:

| IC50 (Cytochrome P450 1A2 [1]) | IC50 (Cytochrome P450 1A1) | IC50 (Cytochrome P450 1B1) | Activity (Cytochrome P450 1A2 [2]) | SMILES | selectivity ratio (CYP1A2 / CYP1A1) | selectivity ratio (CYP1A2 / CYP1B1) |
| --- | --- | --- | --- | --- | --- | --- |
| 14500 nM | 1000 nM | 300 nM |  | CSc1ccc(/C=C/c2ccccc2Cl)cc1 | 14.5 | 48.3 |
| 11500 nM | 1100 nM | 500 nM | < 0.3 µM/min | COc1cccc(/C=C/c2ccc(SC)cc2)c1 | 10.5 | 23 |
| 8100 nM | 2400 nM | 2000 nM | < 0.3 µM/min | COc1ccc(/C=C/c2ccc(SC)cc2)c(OC)c1 | 3.4 | 4.1 |
| 7500 nM | 1000 nM | 300 nM | < 0.3 µM/min | COc1ccccc1/C=C/c1ccc(SC)cc1 | 7.5 | 25 |
| 7000 nM | 3600 nM | 2600 nM | 2.22 µM/min | COc1cc(/C=C/c2ccc(SC)cc2)cc(OC)c1OC | 1.9 | 2.7 |
| 6500 nM | 400 nM | 500 nM | < 0.3 µM/min | COc1cc(OC)c(/C=C/c2ccc(SC)cc2)c(OC)c1 | 16.3 | 17 |
| 5000 nM | 1400 nM | 1500 nM | < 0.3 µM/min | COc1cc(/C=C/c2ccc(SC)cc2)cc(OC)c1 | 3.6 | 3.3 |
